ChEMBL document CHEMBL3526062, “Role of human UDP-glucuronosyltransferases in the biotransformation of the triazoloacridinone and imidazoacridinone antitumor agents C-1305 and C-1311: highly selective substrates for UGT1A10” (Drug Metab Dispos, 2012)

What was measured:
Liver microsome = test: Drug metabolism in human liver microsomes assessed as metabolite formation treated with C-1311 for 60 mins by ESI-MS/UV-vis spectroscopy in presence of 3 mM UDP-GlcUA; type: ADME; settings: 1 h
Summary of the method: (§1)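 Protein (5 μg UGT1A10 or microsomal) incubated with 0.2 mM substrate and 3 mM UDP-GlcUA, 60 min. HPLC on C18 at 25°C with a 15–80% methanol gradient in 0.05 M ammonium formate pH 3.4 at 1 ml/min. ESI positive-ion MS and UV/Vis spectra taken from the peaks. Glucuronide confirmed by 60 min further treatment with 1000 U E. coli β-glucuronidase.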

[1] = target: T1, UDP-glucuronosyltransferase 1A10 (Homo sapiens, UniProt Q9HAW8); test: Drug metabolism assessed as human recombinant UGT1A10-mediated compound formation treated with C-1311 for 60 mins by ESI-MS/UV-vis spectroscopy in presence of 3 mM UDP-GlcUA; type: ADME; settings: recombinant enzyme, 1 h; summary of the method: as §1
T1 sequence (Q9HAW8 whole entry): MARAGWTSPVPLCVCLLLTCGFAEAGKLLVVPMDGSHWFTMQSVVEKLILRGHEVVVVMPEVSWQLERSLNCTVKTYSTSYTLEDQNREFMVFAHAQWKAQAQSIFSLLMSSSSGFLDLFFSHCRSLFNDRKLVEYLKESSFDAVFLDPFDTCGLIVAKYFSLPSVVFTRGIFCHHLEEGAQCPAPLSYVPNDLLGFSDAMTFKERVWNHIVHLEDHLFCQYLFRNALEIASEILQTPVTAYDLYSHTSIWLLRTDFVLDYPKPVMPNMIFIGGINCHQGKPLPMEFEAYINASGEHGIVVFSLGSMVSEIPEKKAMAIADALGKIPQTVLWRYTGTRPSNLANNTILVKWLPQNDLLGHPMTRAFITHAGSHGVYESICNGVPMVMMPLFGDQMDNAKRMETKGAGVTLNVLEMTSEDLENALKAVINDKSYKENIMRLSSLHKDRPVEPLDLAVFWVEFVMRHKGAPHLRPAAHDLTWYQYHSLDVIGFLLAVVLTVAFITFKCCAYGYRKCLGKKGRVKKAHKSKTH

[2] = Drug metabolism in human intestinal microsomes assessed as metabolite formation treated with C-1311 for 60 mins by ESI-MS/UV-vis spectroscopy in presence of 3 mM UDP-GlcUA; type: ADME, Intestine, Microsome; settings: 1 h; summary of the method: as §1

Measured: Drug metabolism

CCN(CC)CCNc1ccc2ncn3c4ccc(O)cc4c(=O)c1c23 [C-1311]
metabolite_detected: Liver microsome | [1] | [2]
